For the data set, the system named is MS2 coat protein. The experiment in a line: apparent Kd, MS2 coat protein; higher = weaker binding; RNA-MaP array; FMN 200 µM where present. The method in brief: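 The titrant was SNAP-549-labelled MS2 coat protein, run from 0.7 or 1.5 nM in doubling steps to 3 µM. It was applied to designs transcribed by stalled E. coli RNA polymerase on Illumina sequencing-chip clusters, without ligand first and then with constant ligand, in 100 mM Tris-HCl pH 7.5, 80 mM KCl, 4 mM MgCl2, BSA, DTT, yeast tRNA and Tween-20. The apparent Kd is the median of filtered per-cluster binding-curve fits, with green signal normalised to red-channel RNA signal and control-cluster median Fmax.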

Where [1] appears, read: designed as: OFF switch for flavin mononucleotide, no ligand.
Setting [2] is: ligand present: flavin mononucleotide, designed as: OFF switch for flavin mononucleotide.
Setting [3] is: designed as: ON switch for flavin mononucleotide, no ligand.
Setting [4] is: ligand present: flavin mononucleotide, designed as: ON switch for flavin mononucleotide.

The apparent Kd is the concentration giving half-maximal binding under the conditions of the assay.

As for “GUCAGCUCGUGAGGAUAUACAUGUGCUGGAUACAGCACUAUUGUGUUCACAUGAGGAUCACCCAUGUAGAAGGCACGAGCUGAU”, the “apparent Kd” value is 17.7 nM under setting [1] and 87.3 nM under setting [2].

As to “AAAAAAAAUGUGUAGGAUAUCAGUAAAAAUACAUGAGGAUCACCCAUGUUCAAAAAAAAAAAAACUGAGAAGGACACGGAUGGUCC”, the “apparent Kd” value by setting is: under setting [3], 120 nM; under setting [4], 55.9 nM.

Regarding “CUGAGCUCAGGAUAUACAUGAGGAUCACCCAUGUGUUCCUGCGACGUUAGUUGCACAUGUAGAAGGGAGUUCGG”, the “apparent Kd” value is, setting by setting: under setting [1], 272 nM; under setting [2], 57.8 nM.

On to “GUGGGAAUCACAGGAUAUACAUGCGCCGCUUCGUUCUACAUGAGGAUCACCCAUGUGUGGUCCGUGUAGAAGGGUGUUUGUUAC”, for which the “apparent Kd” value worked out at 31 nM under setting [3] and 10.8 nM under setting [4].

On to “AAUAAUAAGGAGGAUAUCGUAUCGGAAACGAUACGAGAAGGUCUAACAUGAGGAUCACCCAUGUUCCUCAAUAA”, for which the “apparent Kd” value runs as follows: under setting [1], 40.8 nM; under setting [2], 54.6 nM.

In the case of “GGACAUGUACAGAAGGGCAAUUUAUUUAUUGAUUAUUUAGUUCUGUAUUGCAGGAUAUGUAAAACAUGAGGAUCACCCAUGUCC”, the “apparent Kd” value by setting is: under setting [3], 73.5 nM; under setting [4], 56.4 nM.

On to “UUAUCUAUGUAAGGAUAUCGAUGAUAUACGCAUCCGACAUGAGGAUCACCCAUGUUAUAUUUUGUCGAGAAGGUACAUUGUCGG”, for which the “apparent Kd” value is, setting by setting: under setting [3], 46.8 nM; under setting [4], 50.3 nM.

For the sequence “GGCUGGUGAGCAGGAUAUGGUCGUGCCUUUGUUCGUGGUCCCACAUGAGGAUCACCCAUGUUCGACCAGAAGGGCUGACUUGAG”, the “apparent Kd” value came out at 31 nM under setting [1] and 18.9 nM under setting [2].

Consider “UUAAAUCAUGUAGGAUAUGCAUGGCGAAGCUACGCAGAAGGACAUGAGGAUCACCCAUGUUAUAGCGACCAAGUUAGGUUGCAA”, for which the “apparent Kd” value reads like this: under setting [1], 88.7 nM; under setting [2], 211 nM.

Regarding “AAAUUGUCAGGAUAUCCAGCUAUACGAAAUAUGUAUACACGGGAGAAGGGACAUGAGGAUCACCCAUGUUUGAA”, the “apparent Kd” value amounted to 36.8 nM under setting [1] and 45.9 nM under setting [2].

Consider “GCGUAUAUAAGAUUUAUAAAACAGUCAGAAGGUGAUAAGACGACAUGAGGAUCACCCAUGUAAUUCAAGGAUAUGAUAAUGCGC”, for which the “apparent Kd” value reads like this: under setting [3], 56.3 nM; under setting [4], 15.4 nM.

For “GCCUCACAUGAGGAUCACCCAUGUCAGGAUAUAGGAGACGGUAGCUUUGCUGCCAUCGCUAGAAGGGACUGGCU”, the “apparent Kd” value runs as follows: under setting [1], 68.2 nM; under setting [2], 111 nM.

“GGAGGAGGUGUAGGAUAUAUAGAGGAGGGAGGGAUAGAAGGACAUGAGGAUCACCCAUGUGAGGAGGAGGAGGGAGGGAGGAGG”: the “apparent Kd” value under setting [1] amounted to 13.4 nM and the “apparent Kd” value under setting [2] was 11.9 nM.

“AUAGCAACAUGAGGAUCACCCAUGUAGGAUAUCGCUAUUGUAAUCAUGAAACAUGAUUACAAUAGCGAGAAGGACAUAUGCUAU”: the “apparent Kd” value by setting is: under setting [1], 6.51 nM; under setting [2], 9.75 nM.

As for “CCUUGUAUUGAGGAUAUGCGCCGGCUCGCUGGCGCAGAAGGCGGCACAUGAGGAUCACCCAUGUCAGUUCGCGA”, the “apparent Kd” value under setting [1] was 9.34 nM and the “apparent Kd” value under setting [2] was determined as 12 nM.

On to “ACAUAAAUUCGAGGAUAUCGGUGAAAUAAUUUACGAGAAGGCGAUAAUAGUUAUAGACUUAUAGACAUGAGGAUCACCCAUGUA”, for which the “apparent Kd” value by setting is: under setting [3], 30.3 nM; under setting [4], 27.6 nM.

Take “AGUAGAUCAGGAUAUACAUAAAUGAUAAUUAUGUACCUUCUACAUGAGGAUCACCCAUGUAGAAGGGAUCUACA”: the “apparent Kd” value reads like this: under setting [1], 13.1 nM; under setting [2], 11.9 nM.

For the sequence “GGAAAGUAAGGAUAUGCGAACAAACAAACAAACAAAAGGGAACAUGAGGAUCACCCAUGUAGAAGGUGCAAACA”, the “apparent Kd” value is 46.3 nM under setting [1] and 35.9 nM under setting [2].

As for “GUAACAUGAGGAUCACCCAUGUAUAGAACACUCAAUAGAUCUGAGGAUAUAGUGGAAUUUACACACUAGAAGGCAGUGGGUACA”, the “apparent Kd” value worked out at 53.9 nM under setting [3] and 31.9 nM under setting [4].

As for “GACUUUCGGGCAGGAUAUGGGUGCCGUCAAGACAUGAGGAUCACCCAUGUCCCAUACACGAGCGCUCAGAAGGGCUCAUUGUAG”, the “apparent Kd” value reads like this: under setting [3], 67 nM; under setting [4], 32.9 nM.

For “GGAUGACAUAGUCAUCCUUAACGAACAUGAGGAUCACCCAUGUAGGAUAUGCUACUCAAAGAGUAGCAGAAGGGUAUGUGUCUU”, the “apparent Kd” value was found to be 53.6 nM under setting [1] and 56.3 nM under setting [2].

“AAAAGGUUAGGAUAUGCCCGCCGGGUGGGAAGGCCGGGUGGGUAGAAGGGACAUGAGGAUCACCCAUGUAUAAA”: the “apparent Kd” value amounted to 47 nM under setting [1] and 19.9 nM under setting [2].

On to “AAGAAGUCAGGAUAUCCAGCUCGUCACUUGCGUGAUGAGUUGGAGAAGGGACAUGAGGAUCACCCAUGUAAAGU”, for which the “apparent Kd” value runs as follows: under setting [1], 56.9 nM; under setting [2], 55.5 nM.

For the sequence “UAUCUAUUUAUGGGAUUAGAUUAUGAGGAUAUCAUUUUUUUAUACAUGAGGAUCACCCAUGUUUCUGAGAAGGCAUAUUUAAUA”, the “apparent Kd” value under setting [3] worked out at 22.2 nM and the “apparent Kd” value under setting [4] is 8.12 nM.

As to “CCCGUGUGUUAAGGAUAUGGCAGGCGCGUUGAACCAGAAGGUAGCACAUGAGGAUCACCCAUGUGAAUGCUCGCGACUCGAGCG”, the “apparent Kd” value by setting is: under setting [1], 43.6 nM; under setting [2], 18.2 nM.

In the case of “ACUAGAAGCGUGAAAUAUCACAUGAGGAUCACCCAUGUGACGCAGGAUAUAACAAAAUCAGAAGGUUAGAAGGGUGAGCACGCC”, the “apparent Kd” value by setting is: under setting [3], 26.8 nM; under setting [4], 20.2 nM.

As for “AGACCGCUACGCCGGUUUCACGCACAGGAUAUGCGGUUACAUGAGGAUCACCCAUGUGGCCAUGUGUAGAAGGGUGGUUCGUGC”, the “apparent Kd” value is, setting by setting: under setting [3], 37 nM; under setting [4], 30.1 nM.

Consider “AAAGGCCAAGGAUAUACAUGAGGAUCACCCAUGUCGAGUCCCGGGCAUGUAAGUUGGUGUAGAAGGUGGAAGAA”, for which the “apparent Kd” value came to 13.4 nM under setting [1] and 13.5 nM under setting [2].

As to “AAAGUAGGAGGAUAUACAUAGAUACAGAUACAUGUAGACGUACAUGAGGAUCACCCAUGUAGAAGGCCUAUGUA”, the “apparent Kd” value under setting [1] was found to be 65.9 nM and the “apparent Kd” value under setting [2] stood at 212 nM.

Consider “GCCGAUUAAGUGAGGAUAUACCUAUGGAUACAUAGGUAGAAGGCACAUGAGGAUCACCCAUGUUCCUUAACGGC”, for which the “apparent Kd” value reads like this: under setting [1], 11.2 nM; under setting [2], 30 nM.

Regarding “GGUGCGUUUGUGAGGAUAUGCUGGUCCUUGGUUCGGCAGAAGGCACAUGAGGAUCACCCAUGUGGUGUCGUGCC”, the “apparent Kd” value reads like this: under setting [1], 35.1 nM; under setting [2], 77.5 nM.

On to “AGCAAGUCAGGAUAUGCGAAGUCAGGACACACACUGACGAAGCAGAAGGGACAUGAGGAUCACCCAUGUAAGCA”, for which the “apparent Kd” value runs as follows: under setting [1], 29.1 nM; under setting [2], 42.9 nM.

In the case of “UUACCUUAUGAGAAGGCGAUCAUGAAACAUGAUCGAGGAUAUCAUGUAAACAUGAGGAUCACCCAUGUAUGGGUAUUAUGGUAG”, the “apparent Kd” value under setting [3] turned out to be 133 nM and the “apparent Kd” value under setting [4] was 32.5 nM.

On to “CGAUGACACAGUCAUCCAAUACGAACAUGAGGAUCACCCAUGUAGGAUAUGGUACUCACAGAGUAGCAGAAGGACAUGUGCCUU”, for which the “apparent Kd” value reads like this: under setting [1], 72.8 nM; under setting [2], 158 nM.

For the sequence “AAGCGAGGGACAGGAUAUGCGGCGAAACUCGCCGCAGAAGGGUCGACAUGAGGAUCACCCAUGUCCUUACGCUCCACGUAGUGG”, the “apparent Kd” value was determined as 107 nM under setting [3] and 455 nM under setting [4].

“GUACUGUAGUGAGGAUAUACGAGAUCGAUAGAUCGGCGAUCCAUUAAUACAUGAGGAUCACCCAUGUAGAAGGCACUUCAGUAC”: the “apparent Kd” value by setting is: under setting [1], 6.25 nM; under setting [2], 78.4 nM.

Consider “GACACUAUGUUUGUCAGAUAGAGAGAGGAUAUGGCUCAUGAGACAUGAGGAUCACCCAUGUAUAAUCAGAAGGCUCGAGUAGGA”, for which the “apparent Kd” value is, setting by setting: under setting [3], 12.5 nM; under setting [4], 9.56 nM.

For “AUACUCAUGUAAGGAUAUGCAGCCGAAACGGCUGCAGAAGGUACUAUAAUACAUGAGGAUCACCCAUGUCGAAAUAAAAUAGUU”, the “apparent Kd” value under setting [3] is 201 nM and the “apparent Kd” value under setting [4] came to 47.9 nM.

Take “AAUGAGCAGUAGAAGGCAUGUCUACGGACAUGAGGAUCACCCAUGUUGUGAAUCCGAAAGGAGCAUGAGGAUAUACUGCUCUAA”: the “apparent Kd” value amounted to 70.7 nM under setting [3] and 14.7 nM under setting [4].

As to “AAUAUAGAGCUGGUCUCAAAAUAAACAUGAGGAUCACCCAUGUAGGAUAUCAGCACGAUAAGUGCUGAGAAGGACAUCCAGCUC”, the “apparent Kd” value reads like this: under setting [1], 16.3 nM; under setting [2], 18.4 nM.

With “UUGUUGUAUGUAGGAUAUGCGUAUUAUUAUUAUGCAGAAGGACAUGAGGAUCACCCAUGUAUAUUAUUAUUAUAUGUUAUAUAU”, the “apparent Kd” value is 26.2 nM under setting [1] and 36.3 nM under setting [2].

“GUUAAGGUAGGAUAUACGAUAAUAUAGGGUAGAUAUAUAACACAUGAGGAUCACCCAUGUAGAAGGACCAAUUG”: the “apparent Kd” value is, setting by setting: under setting [1], 30.2 nM; under setting [2], 85.7 nM.

As for “AGCUACGUUUCGUAGCAGUGUCAUCGAGAAGGCCCUUACAUGACAACAUGAGGAUCACCCAUGUGGGAGGAUAUCGAUGAUACA”, the “apparent Kd” value turned out to be 11.4 nM under setting [3] and 8.98 nM under setting [4].

For “GGAUGACAAAGUCAUCCAAAUCGAACAUGAGGAUCACCCAUGUAGGAUAUGCUACUCAAAGAGUAGCAGAAGGACAUGUGCUUU”, the “apparent Kd” value runs as follows: under setting [1], 37.1 nM; under setting [2], 196 nM.

For “AAAGACUAAGGAUAUACAUGAGGAUCACCCAUGUCUACCCACAUGCUGGUAUCAACCUGUAGAAGGUAGUUCAA”, the “apparent Kd” value is 27.8 nM under setting [1] and 85.9 nM under setting [2].

“UCAUUUACCACAGGAUAUAUUCAUAUACAGUUGUUUGGCUCUUACAUGUUAGUAGAAGGGUGCAACAUGAGGAUCACCCAUGUA”: the “apparent Kd” value was found to be 298 nM under setting [3] and 163 nM under setting [4].

“GAAUUCGCAUGAGGAUAUGCACUCAUUUCAUGUGCAGAAGGUAUUUCAUUAGACAUGAGGAUCACCCAUGUAUUGGUCACUAAC”: the “apparent Kd” value under setting [3] was determined as 21.5 nM and the “apparent Kd” value under setting [4] is 16.6 nM.

On to “GUGGUGCAUAUACGUGGAUGUACAUGAGGAUCACCCAUGUAAGAGGAUAUGCGGAUACUAGCUCAGCAGAAGGCUUACAAAUAA”, for which the “apparent Kd” value runs as follows: under setting [1], 16.1 nM; under setting [2], 73.8 nM.

(Values after the EternaBench riboswitch data.)
